Source: ChEMBL document CHEMBL4359813, “Synthesis and antimycobacterial activity of imidazo[1,2-b][1,2,4,5]tetrazines” (2019)
In brackets after ≈: the same amount, converted by molar mass. Activity calls are given as the source filed them. The rule behind the calls is not given here.

Key:
[1] = system: Mycolicibacterium smegmatis; test: Antimycobacterial activity against Mycobacterium smegmatis atR10 assessed as decrease in drug resistance development at 10 nmol/disc after 2 to 3 days by paper disc method; format: functional, organism-based
Summary of the method: (§1)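 Mutant M. smegmatis strains were grown in Middlebrook 7H9/OADC/Tween/glycerol to OD600 1.2. Cultures were diluted 1:9:10 (culture:water:M290) and overlaid on M290 agar. Commercial or impregnated paper discs were applied and plates incubated 2–3 days at 37 °C. Inhibition halos were measured to 1 mm, run in triplicate, mean ± SD.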

[2] = system: Mycolicibacterium smegmatis; test: Antimycobacterial activity against Mycobacterium smegmatis atR17 assessed as decrease in drug resistance at 10 nmol/disc after 2 to 3 days by paper disc method; format: functional, organism-based; summary of the method: as §1
[3] = system: Mycolicibacterium smegmatis MC2 155; test: Inhibition of STPK in Mycobacterium smegmatis MC2 155 expressing aminoglycoside phophotransferase-8 assessed as growth inhibition at 100 nmol/disk after 18 hrs in presence of kanamycin by paper disk method
[4] = system: Mycolicibacterium smegmatis; test: Antimycobacterial activity against Mycobacterium smegmatis atR40 assessed as decrease in drug resistance development at 300 nmol/disc after 2 to 3 days by paper disc method; format: functional, organism-based
Summary of the method: (§2)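 Drug-resistant M. smegmatis mc2 155 mutants, isolated on M290 agar with 3.5-4× MIC of compound and resistance re-confirmed, grown in Middlebrook 7H9 (OADC, 0.1% Tween-80, 0.4% glycerol) to OD600 1.2. Diluted 1:9:10 culture:water:M290 and poured as top layer on M290 agar. Impregnated paper discs applied; 37 °C for 2–3 days. Halos measured to nearest 1 mm; triplicates, mean ± SD versus control strain.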

[5] = system: Mycolicibacterium smegmatis; test: Antimycobacterial activity against Mycobacterium smegmatis atR11 in liquid medium after 48 hrs by two-fold serial dilution method; format: functional; conditions: atR11, 48 h
Summary of the method: (§3)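 M. smegmatis resistant mutants were isolated on M290 agar containing 3.5-4× MIC of the test compound at 30°C and resistance was reconfirmed. MIC was then run in Lemco-Tw broth (Tween-80 0.05%). An overnight culture was diluted 1:200, and two-fold serial dilutions in DMSO were added. Plates were incubated at 37°C and 250 rpm for 48 h. MIC was read as the lowest concentration with no visible growth.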

[6] = system: Mycolicibacterium smegmatis; test: Antimycobacterial activity against Mycobacterium smegmatis atR10 in liquid medium after 48 hrs by two-fold serial dilution method; format: functional; conditions: atR10, 48 h; summary of the method: as §3
[7] = system: Mycolicibacterium smegmatis; test: Antimycobacterial activity against Mycobacterium smegmatis atR37 in liquid medium after 48 hrs by two-fold serial dilution method; format: functional; conditions: atR37, 48 h; summary of the method: as §3
[8] = system: Mycolicibacterium smegmatis; test: Antimycobacterial activity against Mycobacterium smegmatis atR14 in liquid medium after 48 hrs by two-fold serial dilution method; format: functional; conditions: atR14, 48 h; summary of the method: as §3
[9] = system: Mycolicibacterium smegmatis; test: Antimycobacterial activity against Mycobacterium smegmatis atR1 assessed as decrease in drug resistance development at 300 nmol/disc after 2 to 3 days by paper disc method; format: functional, organism-based; summary of the method: as §1
[10] = system: Mycolicibacterium smegmatis; test: Antimycobacterial activity against Mycobacterium smegmatis atR37 assessed as decrease in drug resistance development at 300 nmol/disc after 2 to 3 days by paper disc method; format: functional, organism-based; summary of the method: as §2
[11] = system: Mycolicibacterium smegmatis; test: Antimycobacterial activity against Mycobacterium smegmatis atR19 in liquid medium after 48 hrs by two-fold serial dilution method; format: functional; conditions: atR19, 48 h; summary of the method: as §3
[12] = system: Mycolicibacterium smegmatis; test: Antimycobacterial activity against Mycobacterium smegmatis atR2 in liquid medium after 48 hrs by two-fold serial dilution method; format: functional; conditions: atR2, 48 h; summary of the method: as §3
[13] = system: Mycolicibacterium smegmatis; test: Antimycobacterial activity against Mycobacterium smegmatis atR2 assessed as decrease in drug resistance development at 300 nmol/disc after 2 to 3 days by paper disc method; format: functional, organism-based; summary of the method: as §1
[14] = system: Mycolicibacterium smegmatis; test: Antimycobacterial activity against Mycobacterium smegmatis atR17 in liquid medium after 48 hrs by two-fold serial dilution method; format: functional; conditions: atR17, 48 h; summary of the method: as §3
[15] = system: Mycobacterium tuberculosis; test: Antimycobacterial activity against Mycobacterium tuberculosis H37Rv in liquid medium; format: functional
Summary of the method: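 M. tuberculosis H37Rv; MIC determined in liquid medium on the automated Bactec MGIT 960 system.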

[16] = system: Mycolicibacterium smegmatis; test: Antimycobacterial activity against Mycobacterium smegmatis atR33 in liquid medium after 48 hrs by two-fold serial dilution method; format: functional; conditions: atR33, 48 h; summary of the method: as §3
[17] = system: Mycolicibacterium smegmatis; test: Antimycobacterial activity against Mycobacterium smegmatis atR8 assessed as decrease in drug resistance development at 300 nmol/disc after 2 to 3 days by paper disc method; format: functional, organism-based; summary of the method: as §2
[18] = system: Mycolicibacterium smegmatis; test: Antimycobacterial activity against Mycobacterium smegmatis atR14 assessed as decrease in drug resistance development at 300 nmol/disc after 2 to 3 days by paper disc method; format: functional, organism-based; summary of the method: as §1
[19] = system: Mycolicibacterium smegmatis; test: Antimycobacterial activity against Mycobacterium smegmatis MC2 155 in solid medium by two-fold serial dilution method; format: functional
Summary of the method: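 M290 soybean-casein agar plates carried two-fold compound dilutions, 8–64 or 8–128 µg/ml, some with extra 20 or 25 µg/ml plates.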

[20] = system: Mycolicibacterium smegmatis; test: Antimycobacterial activity against Mycobacterium smegmatis atR33 assessed as decrease in drug resistance development at 300 nmol/disc after 2 to 3 days by paper disc method; format: functional, organism-based; summary of the method: as §1
[21] = system: Mycolicibacterium smegmatis; test: Antimycobacterial activity against Mycobacterium smegmatis atR1 in liquid medium after 48 hrs by two-fold serial dilution method; format: functional; conditions: atR1, 48 h; summary of the method: as §3
[22] = system: Mycolicibacterium smegmatis; test: Antimycobacterial activity against Mycobacterium smegmatis atR17 assessed as decrease in drug resistance development at 300 nmol/disc after 2 to 3 days by paper disc method; format: functional, organism-based; summary of the method: as §1
[23] = system: Mycolicibacterium smegmatis; test: Antimycobacterial activity against Mycobacterium smegmatis atR10 assessed as decrease in drug resistance development at 300 nmol/disc after 2 to 3 days by paper disc method; format: functional, organism-based; summary of the method: as §1
[24] = system: Mycolicibacterium smegmatis; test: Antimycobacterial activity against Mycobacterium smegmatis atR40 in liquid medium after 48 hrs by two-fold serial dilution method; format: functional; conditions: atR40, 48 h; summary of the method: as §3
[25] = system: Mycolicibacterium smegmatis; test: Antimycobacterial activity against Mycobacterium smegmatis atR8 in liquid medium after 48 hrs by two-fold serial dilution method; format: functional; conditions: atR8, 48 h; summary of the method: as §3
[26] = system: Mycolicibacterium smegmatis; test: Antimycobacterial activity against Mycobacterium smegmatis MC2 155 in liquid medium after 48 hrs by two-fold serial dilution method; format: functional; conditions: MC2 155, 48 h
Summary of the method: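 M. smegmatis mc2 155 grown overnight in Lemco-Tw broth, diluted 1:200 in fresh broth. […] Top wells could carry 4% DMSO. Incubated 48 h at 37 °C with shaking at 250 rpm. MIC is the lowest concentration with no visible growth.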

[27] = system: Mycolicibacterium smegmatis; test: Antimycobacterial activity against Mycobacterium smegmatis atR11 assessed as decrease in drug resistance development at 300 nmol/disc after 2 to 3 days by paper disc method; format: functional, organism-based; summary of the method: as §1
[28] = system: Mycolicibacterium smegmatis; test: Antimycobacterial activity against Mycobacterium smegmatis atR19 assessed as decrease in drug resistance development at 300 nmol/disc after 2 to 3 days by paper disc method; format: functional, organism-based; summary of the method: as §1
[29] = system: Mycolicibacterium smegmatis MC2 155; test: Inhibition of STPK in Mycobacterium smegmatis MC2 155 expressing aminoglycoside phophotransferase-8 assessed as growth inhibition at 50 nmol/disk after 18 hrs in presence of kanamycin by paper disk method
[30] = system: Mycolicibacterium smegmatis; test: Antimycobacterial activity against Mycobacterium smegmatis atR9 in liquid medium after 48 hrs by two-fold serial dilution method; format: functional; conditions: atR9, 48 h; summary of the method: as §3
[31] = system: Mycolicibacterium smegmatis; test: Antimycobacterial activity against Mycobacterium smegmatis atR9 assessed as decrease in drug resistance development at 200 nmol/disc after 2 to 3 days by paper disc method; format: functional, organism-based; summary of the method: as §2
[32] = system: Mycolicibacterium smegmatis; test: Antimycobacterial activity against Mycobacterium smegmatis atR17 assessed as decrease in drug resistance development at 200 nmol/disc after 2 to 3 days by paper disc method; format: functional, organism-based; summary of the method: as §1
[33] = system: Mycolicibacterium smegmatis; test: Antimycobacterial activity against Mycobacterium smegmatis atR10 assessed as decrease in drug resistance development at 200 nmol/disc after 2 to 3 days by paper disc method; format: functional, organism-based; summary of the method: as §1
[34] = system: Mycolicibacterium smegmatis; test: Antimycobacterial activity against Mycobacterium smegmatis atR8 assessed as decrease in drug resistance development at 200 nmol/disc after 2 to 3 days by paper disc method; format: functional, organism-based; summary of the method: as §2
[35] = system: Mycolicibacterium smegmatis MC2 155; test: Inhibition of STPK in Mycobacterium smegmatis MC2 155 expressing aminoglycoside phophotransferase-8 assessed as growth inhibition at 5 nmol/disk after 18 hrs in presence of kanamycin by paper disk method

| SMILES | MIC [5] | MIC [6] | MIC [7] | MIC [8] | MIC [11] | MIC [12] | MIC [14] | MIC [15] | MIC [16] | MIC [19] | MIC [21] | MIC [24] | MIC [25] | MIC [26] | inhibition zone (IZ) [29] | MIC [30] | also measured |
| --- | --- | --- | --- | --- | --- | --- | --- | --- | --- | --- | --- | --- | --- | --- | --- | --- | --- |
| O=C1c2c(O)ccc(O)c2C(=O)c2c(NCCNCCO)ccc(NCCNCCO)c21 |  |  |  |  |  |  |  |  |  |  |  |  |  |  |  |  | Activity [1]: inactive; Activity [2]: inactive |
| COc1ccc(OC)c(Sc2cnc3nnc(-n4nc(C)cc4C)nn23)c1 |  |  |  |  |  |  |  |  |  |  |  |  |  |  |  |  | inhibition zone (IZ) [3]: 9.3 mm |
| Cc1cc(C)n(-c2nnc3ncc(SC(C)C)n3n2)n1 | 512 µg/mL (≈ 1770 µM) | 512 µg/mL (≈ 1770 µM) | 512 µg/mL (≈ 1770 µM) | 256 µg/mL (≈ 885 µM) | 256 µg/mL (≈ 885 µM) | 1020 µg/mL (≈ 3540 µM) | 256 µg/mL (≈ 885 µM) | 3.5 µM (≈ 1.01 µg/mL) | 512 µg/mL (≈ 1770 µM) | 221 µM (≈ 64 µg/mL) | 512 µg/mL (≈ 1770 µM) | 512 µg/mL (≈ 1770 µM) | 512 µg/mL (≈ 1770 µM) | 221 µM (≈ 64 µg/mL) | 13.3 mm | 256 µg/mL (≈ 885 µM) | Activity [4]: inactive; Activity [9]: inactive; Activity [10]: inactive; Activity [13]: inactive; Activity [17]: inactive; Activity [18]: inactive; Activity [20]: inactive; Activity [22]: inactive; Activity [23]: inactive; Activity [27]: inactive; Activity [28]: inactive |
| CCCCCCCNc1nnc2ncc(Sc3ccccc3)n2n1 |  |  |  |  |  |  |  |  |  |  |  |  |  |  | 12 mm |  |  |
| Cc1cc(C)n(-c2nnc3ncc(SCc4ccccc4)n3n2)n1 | > 64 µg/mL | > 64 µg/mL | > 64 µg/mL | > 64 µg/mL | > 64 µg/mL | > 64 µg/mL | > 64 µg/mL | 3 µM (≈ 1.01 µg/mL) | > 64 µg/mL | 59.3 µM (≈ 20 µg/mL) | > 64 µg/mL | > 64 µg/mL | > 64 µg/mL | 94.8 µM (≈ 32 µg/mL) |  | > 64 µg/mL | Activity [4]: inactive; Activity [9]: inactive; Activity [10]: inactive; Activity [13]: inactive; Activity [17]: inactive; Activity [18]: inactive; Activity [20]: inactive; inhibition zone (IZ) [3]: 13.7 mm; Activity [22]: inactive; Activity [23]: inactive; Activity [27]: inactive; Activity [28]: inactive |
| c1cn(-c2nnc3nccn3n2)cn1 | 32 µg/mL (≈ 171 µM) | 32 µg/mL (≈ 171 µM) | 32 µg/mL (≈ 171 µM) | 32 µg/mL (≈ 171 µM) | 32 µg/mL (≈ 171 µM) | 32 µg/mL (≈ 171 µM) | 32 µg/mL (≈ 171 µM) | 134 µM (≈ 25 µg/mL) | 32 µg/mL (≈ 171 µM) | 134 µM (≈ 25 µg/mL) | 32 µg/mL (≈ 171 µM) | 32 µg/mL (≈ 171 µM) | 32 µg/mL (≈ 171 µM) | 171 µM (≈ 32 µg/mL) | 12.8 mm | 32 µg/mL (≈ 171 µM) | Activity [31]: inactive; Activity [32]: inactive; Activity [33]: inactive; Activity [34]: inactive |
| CCC(CCCO)Sc1cnc2nnc(-n3nc(C)cc3C)nn12 (stereo not given) |  |  |  |  |  |  |  |  |  |  |  |  |  |  |  |  | inhibition zone (IZ) [35]: 9.3 mm |
| Cc1cc(C)n(-c2nnc3nc(-c4ccccc4)c(SC(C)C)n3n2)n1 |  |  |  |  |  |  |  |  |  |  |  |  |  |  |  |  | inhibition zone (IZ) [35]: 11 mm |
